{
  "source": "ChEMBL document CHEMBL4480394",
  "about": "“Benzimidazolone-based selective σ2 receptor ligands: Synthesis and pharmacological evaluation” (Eur J Med Chem, 2019)",
  "key": {"[1]": {"biological_target": "T1, Sigma intracellular receptor 2 (Rattus norvegicus, UniProt Q5U3Y7)", "T1 sequence (Q5U3Y7 whole entry)": "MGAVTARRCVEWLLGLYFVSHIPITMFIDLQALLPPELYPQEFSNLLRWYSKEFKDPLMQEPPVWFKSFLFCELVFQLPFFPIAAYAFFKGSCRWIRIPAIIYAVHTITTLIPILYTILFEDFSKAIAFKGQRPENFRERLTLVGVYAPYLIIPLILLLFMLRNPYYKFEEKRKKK", "assay": "Displacement of [3H]-DTG from sigma2 receptor in rat brain membranes after 120 mins in presence of (+)-pentazocine by radioligand binding assay", "format": "cell membranes"}, "[2]": {"biological_target": "Sigma non-opioid intracellular receptor 1 (Rattus norvegicus, UniProt Q9R0C9)", "sequence (Q9R0C9 whole entry)": "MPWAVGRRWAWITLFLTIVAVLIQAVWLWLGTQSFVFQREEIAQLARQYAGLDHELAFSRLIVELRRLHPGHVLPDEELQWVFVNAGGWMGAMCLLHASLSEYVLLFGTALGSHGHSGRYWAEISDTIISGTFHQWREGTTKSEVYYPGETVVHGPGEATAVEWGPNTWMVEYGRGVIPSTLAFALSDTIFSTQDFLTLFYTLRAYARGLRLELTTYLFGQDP", "assay": "Displacement of [3H](+)-pentazocine from sigma1 receptor in rat brain membranes after 120 mins by radioligand binding assay", "format": "cell membranes"}, "Rattus norvegicus [3]": {"organism": "Rattus norvegicus", "assay": "Selectivity ratio of Ki for sigma1 receptor in rat brain membranes to Ki for sigma2 receptor in rat brain membranes", "format": "cell membranes"}, "[4]": {"biological_target": "Sodium-dependent dopamine transporter (Rattus norvegicus, UniProt P23977)", "sequence (P23977 whole entry)": "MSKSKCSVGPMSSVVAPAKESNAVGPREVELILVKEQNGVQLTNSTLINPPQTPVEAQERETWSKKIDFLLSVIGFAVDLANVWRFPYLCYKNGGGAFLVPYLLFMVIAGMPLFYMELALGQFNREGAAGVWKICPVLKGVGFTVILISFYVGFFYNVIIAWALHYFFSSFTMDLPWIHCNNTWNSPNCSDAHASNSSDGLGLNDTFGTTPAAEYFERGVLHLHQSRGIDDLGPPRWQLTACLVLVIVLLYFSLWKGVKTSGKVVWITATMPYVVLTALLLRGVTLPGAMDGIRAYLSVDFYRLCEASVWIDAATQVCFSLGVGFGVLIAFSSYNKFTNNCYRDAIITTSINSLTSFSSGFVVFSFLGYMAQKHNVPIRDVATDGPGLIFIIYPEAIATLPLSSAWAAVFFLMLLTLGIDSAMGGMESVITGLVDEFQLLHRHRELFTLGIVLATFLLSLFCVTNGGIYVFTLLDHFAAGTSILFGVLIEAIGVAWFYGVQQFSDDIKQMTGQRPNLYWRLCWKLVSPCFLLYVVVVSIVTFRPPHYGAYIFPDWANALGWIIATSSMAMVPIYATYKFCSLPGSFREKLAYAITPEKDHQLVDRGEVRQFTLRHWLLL", "assay": "Displacement of [3H]WIN 35428 from dopamine transporter in rat striatal membranes after 120 mins by radioligand binding assay", "format": "cell membranes, Striatum, Membrane"}, "D(2) dopamine receptor": {"biological_target": "D(2) dopamine receptor (Rattus norvegicus, UniProt P61169)", "sequence (P61169 whole entry)": "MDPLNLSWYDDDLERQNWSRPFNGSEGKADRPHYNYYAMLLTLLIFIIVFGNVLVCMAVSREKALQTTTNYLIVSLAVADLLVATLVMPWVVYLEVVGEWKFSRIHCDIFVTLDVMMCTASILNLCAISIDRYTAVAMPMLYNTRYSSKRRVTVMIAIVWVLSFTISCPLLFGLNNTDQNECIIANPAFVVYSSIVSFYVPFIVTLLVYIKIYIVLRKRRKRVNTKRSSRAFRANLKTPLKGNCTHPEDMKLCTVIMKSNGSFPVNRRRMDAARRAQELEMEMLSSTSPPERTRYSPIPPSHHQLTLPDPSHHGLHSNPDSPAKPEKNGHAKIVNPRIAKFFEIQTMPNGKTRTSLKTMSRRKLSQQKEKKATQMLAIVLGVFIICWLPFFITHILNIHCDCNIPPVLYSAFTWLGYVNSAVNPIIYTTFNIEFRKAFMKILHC", "assay": "Displacement of [3H](-)-sulpiride from dopamine D2 receptor in rat brain membranes after 120 mins by radioligand binding assay", "format": "cell membranes"}, "[5]": {"assay": "Displacement of [3H]nisoxetine from norepinephrine transporter in rat cerebral cortex membranes after 120 mins by radioligand binding assay", "format": "cell membranes, Membrane"}, "[6]": {"biological_target": "Sodium-dependent serotonin transporter (Rattus norvegicus, UniProt P31652)", "sequence (P31652 whole entry)": "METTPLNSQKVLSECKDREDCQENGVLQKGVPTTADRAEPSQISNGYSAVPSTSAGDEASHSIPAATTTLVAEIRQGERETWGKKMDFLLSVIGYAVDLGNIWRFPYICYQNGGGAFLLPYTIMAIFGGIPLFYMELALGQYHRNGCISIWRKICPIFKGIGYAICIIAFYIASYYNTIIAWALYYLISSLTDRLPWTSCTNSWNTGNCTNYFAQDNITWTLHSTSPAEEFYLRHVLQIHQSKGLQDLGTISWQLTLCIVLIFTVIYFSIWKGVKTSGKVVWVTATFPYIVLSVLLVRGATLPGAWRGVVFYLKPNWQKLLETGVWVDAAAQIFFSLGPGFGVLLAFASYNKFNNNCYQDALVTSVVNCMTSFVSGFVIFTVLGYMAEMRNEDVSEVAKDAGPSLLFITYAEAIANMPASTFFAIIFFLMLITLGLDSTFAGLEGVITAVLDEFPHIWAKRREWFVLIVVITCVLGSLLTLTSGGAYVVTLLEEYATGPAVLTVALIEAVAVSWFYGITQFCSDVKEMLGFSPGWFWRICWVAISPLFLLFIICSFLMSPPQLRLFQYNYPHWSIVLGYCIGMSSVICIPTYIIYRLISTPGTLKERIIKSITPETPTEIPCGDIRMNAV", "assay": "Displacement of [3H]paroxetine from serotonin transporter in rat brainstem membranes after 120 mins by radioligand binding assay", "format": "cell membranes", "outline": "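Rat brainstem membranes, 0.2 nM [3H]paroxetine; nonspecific with 1.5 µM imipramine. Ice-cold buffer stop, glass-fiber filtration, Cheng-Prusoff Ki; triplicate, mean ± SEM.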"}, "Opioid receptor": {"biological_target": "Opioid receptor (Rattus norvegicus, UniProt P33533+P34975+P33535)", "assay": "Displacement of [3H]bremazocine from opioid receptor in rat brain membranes after 120 mins by radioligand binding assay", "format": "cell membranes"}, "[7]": {"biological_target": "5-hydroxytryptamine receptor 2A (Rattus norvegicus, UniProt P14842)", "sequence (P14842 whole entry)": "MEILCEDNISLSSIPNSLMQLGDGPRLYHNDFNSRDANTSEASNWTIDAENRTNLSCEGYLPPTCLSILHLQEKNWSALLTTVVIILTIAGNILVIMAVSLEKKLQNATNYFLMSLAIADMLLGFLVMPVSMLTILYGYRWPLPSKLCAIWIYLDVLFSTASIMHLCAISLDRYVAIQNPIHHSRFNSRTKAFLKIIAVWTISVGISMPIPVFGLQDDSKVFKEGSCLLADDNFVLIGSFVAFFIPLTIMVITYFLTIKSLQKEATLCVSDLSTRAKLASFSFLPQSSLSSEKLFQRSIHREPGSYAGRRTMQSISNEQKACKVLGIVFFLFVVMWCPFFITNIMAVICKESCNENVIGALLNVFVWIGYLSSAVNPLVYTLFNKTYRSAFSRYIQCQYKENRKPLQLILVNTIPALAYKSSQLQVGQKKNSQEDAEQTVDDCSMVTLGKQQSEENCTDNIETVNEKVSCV", "assay": "Displacement of [3H]ketanserin from 5-HT2 receptor in rat brain membranes after 120 mins by radioligand binding assay", "format": "cell membranes", "outline": "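5-HT2 site in rat brain (minus cerebellum) membranes labeled with 2 nM [3H]ketanserin; 1 µM mianserin nonspecific. Glass-fiber filtration, Ki by Cheng-Prusoff; triplicate, mean ± SEM.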"}, "Mus musculus": {"system": "Mus musculus", "assay": "Anticonvulsant activity in ip dosed Swiss Webster mouse assessed as reduction in cocaine-induced convulsion pretreated for 15 mins followed by cocaine-challenge and measured for 30 mins", "format": "functional, organism-based"}, "Glutamate NMDA receptor": {"biological_target": "Glutamate NMDA receptor", "assay": "Displacement of [3H]TCP from NMDA receptor in rat brain membranes after 120 mins by radioligand binding assay", "format": "cell membranes", "outline": "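PCP site of NMDA receptor in rat brain minus cerebellum membranes, 5 nM [3H]TCP; nonspecific with 10 µM cyclazocine.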"}, "Rattus norvegicus [8]": {"organism": "Rattus norvegicus", "assay": "Selectivity ratio of Ki for 5-HT2 receptor in rat brain membranes to Ki for sigma2 receptor in rat brain membranes", "format": "cell membranes"}},
  "data": [
    {"smiles": "CCCCCCCCCCn1c(=O)n(CCCCN2CCN(c3ccc(F)cc3)CC2)c2ccc(C(C)=O)cc21", "values": [
      {"measurement": "Ki", "setting": "[1]", "value": 32.5, "unit": "nM"},
      {"measurement": "Ki", "setting": "[2]", "value": 988, "unit": "nM"},
      {"measurement": "Ratio Ki", "setting": "Rattus norvegicus [3]", "value": 30.4}
    ]},
    {"smiles": "CCCCCCCCCCn1c(=O)n(CCCCN2CCN(c3ccc(F)cc3)CC2)c2ccccc21", "values": [
      {"measurement": "Ki", "setting": "[1]", "value": 4.55, "unit": "nM"},
      {"measurement": "Ki", "setting": "[2]", "value": 724, "unit": "nM"},
      {"measurement": "Ratio Ki", "setting": "Rattus norvegicus [3]", "value": 159}
    ]},
    {"smiles": "CCCn1c(=O)n(CCCCN2CCN(c3ccc(F)cc3)CC2)c2ccccc21", "values": [
      {"measurement": "Ki", "setting": "[1]", "value": 0.66, "unit": "nM"},
      {"measurement": "Ki", "setting": "[2]", "value": 752, "unit": "nM"},
      {"measurement": "Ki", "setting": "[4]", "value": "> 1000", "unit": "nM"},
      {"measurement": "Ki", "setting": "D(2) dopamine receptor", "value": "> 10", "unit": "µM"},
      {"measurement": "Ki", "setting": "[5]", "value": "> 10", "unit": "µM"},
      {"measurement": "Ratio Ki", "setting": "Rattus norvegicus [3]", "value": 1140},
      {"measurement": "Ki", "setting": "[6]", "value": "> 1000", "unit": "nM"},
      {"measurement": "Ki", "setting": "Opioid receptor", "value": "> 10", "unit": "µM"},
      {"measurement": "Ki", "setting": "[7]", "value": 54.7, "unit": "nM"},
      {"measurement": "Activity", "setting": "Mus musculus", "value": "Dose-dependent effect"},
      {"measurement": "Ki", "setting": "Glutamate NMDA receptor", "value": "> 10", "unit": "µM"},
      {"measurement": "Ratio Ki", "setting": "Rattus norvegicus [8]", "value": 83}
    ]},
    {"smiles": "CC(=O)c1ccc2c(c1)n(C)c(=O)n2CCCCN1CCN(c2ccc(F)cc2)CC1", "values": [
      {"measurement": "Ki", "setting": "[1]", "value": 7.6, "unit": "nM"},
      {"measurement": "Ki", "setting": "[2]", "value": 72.3, "unit": "nM"},
      {"measurement": "Ratio Ki", "setting": "Rattus norvegicus [3]", "value": 9.5}
    ]},
    {"smiles": "CCCn1c(=O)n(CCCCN2CCN(c3ccc(F)cc3)CC2)c2ccc(C(C)=O)cc21", "values": [
      {"measurement": "Ki", "setting": "[1]", "value": 1.81, "unit": "nM"},
      {"measurement": "Ki", "setting": "[2]", "value": 273, "unit": "nM"},
      {"measurement": "Ratio Ki", "setting": "Rattus norvegicus [3]", "value": 151}
    ]},
    {"smiles": "Cn1c(=O)n(CCCCN2CCN(c3ccc(F)cc3)CC2)c2ccccc21", "values": [
      {"measurement": "Ki", "setting": "[1]", "value": 2.05, "unit": "nM"}
    ]},
    {"smiles": "CC(=O)c1ccc2c(c1)[nH]c(=O)n2CCCCN1CCN(c2ccc(F)cc2)CC1", "values": [
      {"measurement": "Ki", "setting": "[1]", "value": 28.5, "unit": "nM"},
      {"measurement": "Ki", "setting": "[2]", "value": 166, "unit": "nM"},
      {"measurement": "Ratio Ki", "setting": "Rattus norvegicus [3]", "value": 5.8}
    ]},
    {"smiles": "CCCCCn1c(=O)n(CCCCN2CCN(c3ccc(F)cc3)CC2)c2ccccc21", "values": [
      {"measurement": "Ki", "setting": "[1]", "value": 4.27, "unit": "nM"},
      {"measurement": "Ki", "setting": "[2]", "value": 2270, "unit": "nM"},
      {"measurement": "Ki", "setting": "[4]", "value": "> 1000", "unit": "nM"},
      {"measurement": "Ki", "setting": "D(2) dopamine receptor", "value": "> 1", "unit": "µM"},
      {"measurement": "Ki", "setting": "[5]", "value": "> 10", "unit": "µM"},
      {"measurement": "Ratio Ki", "setting": "Rattus norvegicus [3]", "value": 532},
      {"measurement": "Ki", "setting": "[6]", "value": 446, "unit": "nM"},
      {"measurement": "Ki", "setting": "Opioid receptor", "value": "> 10", "unit": "µM"},
      {"measurement": "Ki", "setting": "[7]", "value": 250, "unit": "nM"},
      {"measurement": "Ki", "setting": "Glutamate NMDA receptor", "value": "> 10", "unit": "µM"}
    ]},
    {"smiles": "CCCCCn1c(=O)n(CCCCN2CCN(c3ccc(F)cc3)CC2)c2ccc(C(C)=O)cc21", "values": [
      {"measurement": "Ki", "setting": "[1]", "value": 2.15, "unit": "nM"},
      {"measurement": "Ki", "setting": "[2]", "value": 299, "unit": "nM"},
      {"measurement": "Ratio Ki", "setting": "Rattus norvegicus [3]", "value": 139}
    ]},
    {"smiles": "O=c1[nH]c2ccccc2n1CCCCN1CCN(c2ccc(F)cc2)CC1", "values": [
      {"measurement": "Ki", "setting": "[1]", "value": 18.4, "unit": "nM"},
      {"measurement": "Ki", "setting": "[2]", "value": 144, "unit": "nM"}
    ]}
  ]
}
